Our source for the inhibition values is PubChem BioAssay AID1800 (The Scripps Research Institute Molecular Screening Center, 2009).

SMILES strings stand for the structures. Hit rate of the full screen: of about 290,000 compounds, about 1,600 (0.55%) were called active. The sample holds actives, similar compounds and a random draw of the others, so the mix is not that of the screen. A number with no mark means an inactive call.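 How the source made its calls: active means inhibition above the mean of all tested compounds plus 3 SD, set per campaign (cut at about 35% in these data); inactive means the rest.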

This assay relates to Hepatitis C virus NS3 helicase. Description: inhibitors of HCV NS3 helicase, primary screen, biochemical, Cy5 molecular beacon fluorescence (AID 1800).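 Further: 0% = DMSO wells and 100% = thioflavine S control wells.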 To be noted: NS3 helicase DNA unwinding, at 10.9 µM, stronger effect = higher value. In short, it runs like this: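 Assay system: hepatitis C virus NS3 helicase domain fragment enzyme. Also added: annealed dual-labelled DNA beacon duplex, ATP-started. Timing: 1 h reaction at 25 °C, ATP-initiated. Technique: Cy5 fluorescence at 0 and 60 min, beacon hairpin quenching. Evaluation: % inhibition of unwinding. Replication: one well per compound.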
Regarding `Cc1ccc(S(=O)(=O)N(C)c2ccc(C(=O)NCC3(N(C)C)CCCCC3)cc2)cc1`, the inhibition (commonly the drop in the measured response relative to a control, in per cent) was -37.1%.

With `O=C1CC(=O)N(Cc2ccccc2)C(=O)N1CCCCCCN1C(=O)CC(=O)N(Cc2ccccc2)C1=O`, the inhibition was 41.5% (active). On to `CC(C)n1c(=O)c(C=Nc2ccc(Br)cc2)c(O)n(Cc2ccco2)c1=O`, for which the inhibition was 45.5% (active). In the case of `COc1ccc(CN2C(=O)NC(=O)/C(=C\c3ccc(OC)c(OC)c3OC)C2=O)cc1`, the inhibition was 21.5%. Next, `COc1cc2nc(N3CCN(C(=O)[C@@H]4CCCO4)CC3)nc(N)c2cc1OC`: -0.76%; `CN(C)CCCN=Cc1c(O)n(Cc2ccco2)c(=O)[nH]c1=O`: 16.9%; `COc1ccc(N2C(=O)/C(=C/c3ccco3)C(=O)NC2=S)cc1`: 58.9% (active). The figure for `COc1cccc(N2C(=O)NC(=O)/C(=C\c3cn(C)c4ccccc34)C2=O)c1` is -1.98%; for `CC1(C)Cc2c(C#N)c(N3CCNCC3)nc(-c3ccco3)c2CS1` it is -44.9%; for `O=C(CN1CCCC1=O)NCCc1ccccc1` it is 0.89%.

Regarding `CCN(CC)C(=O)Oc1ccc(NC(=O)N2CCOCC2)cc1`, the inhibition is 4.52%. Next, `CC(C)(C)c1ccc(CN2C(=O)CN=C(c3ccccc3)c3ccccc32)cc1`: 14.7%. In the case of `Cc1ccc(C2CN(C)CC2C(=O)c2ccc(F)cc2)cc1` (stereo not given), the inhibition is -2.19%.

As for `Cc1cc(C)cc(NC(=S)NC2CC3CCCC(C2)N3Cc2cccs2)c1` (stereo not given), the inhibition is -48.3%. On to `CN(C)CCN(CC1CCCN(Cc2ccccc2F)C1)C(=O)Cc1ccc(F)c(F)c1` (stereo not given), for which the inhibition was -18.8%.
